Measured values from ChEMBL document CHEMBL1154319, “Further studies on the chemistry of the flustra alkaloids from the bryozoan Flustra foliacea” (2009).
The source made the active and inactive calls. The calls are words filed in the database; no cut-off is given here.

Tests used:
Cyberlindnera jadinii [1] = assay: Antifungal activity against Candida utilis ATCC 9950 at 1.4 mol by disk diffusion method; type: functional
Procedure, shortened: (§1)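 Compound dissolved in MeOH, applied to a 6 mm filter-paper disk and air-dried. Disk placed on an agar plate overgrown with the test organism. Growth-inhibition zone measured from the outer edge of the disk.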

Cyberlindnera jadinii [2] = assay: Antifungal activity against Candida utilis ATCC 9950 at 1.3 mol by disk diffusion method; type: functional; procedure, shortened: as §1
Saccharomyces cerevisiae [3] = assay: Antifungal activity against Saccharomyces cerevisiae ATCC 9763 at 1.3 mol by disk diffusion method; type: functional; procedure, shortened: as §1
Escherichia coli [4] = assay: Antibacterial activity against Escherichia coli ATCC 11775 at 1.3 mol by disk diffusion method; type: functional; procedure, shortened: as §1
Micrococcus luteus [5] = assay: Antibacterial activity against Micrococcus luteus ATCC 49732 at 1.3 mol by disk diffusion method; type: functional; procedure, shortened: as §1
Saccharomyces cerevisiae [6] = assay: Antifungal activity against Saccharomyces cerevisiae ATCC 9763 at 0.9 mol by disk diffusion method; type: functional, organism-based; procedure, shortened: as §1
Micrococcus luteus [7] = assay: Antibacterial activity against Micrococcus luteus ATCC 49732 at 0.9 mol by disk diffusion method; type: functional, organism-based; procedure, shortened: as §1
Escherichia coli [8] = assay: Antibacterial activity against Escherichia coli ATCC 11775 at 0.9 mol by disk diffusion method; type: functional, organism-based; procedure, shortened: as §1
Cyberlindnera jadinii [9] = assay: Antifungal activity against Candida utilis ATCC 9950 at 0.9 mol by disk diffusion method; type: functional, organism-based; procedure, shortened: as §1
Cyberlindnera jadinii [10] = assay: Antifungal activity against Candida utilis ATCC 9950 at 1.5 mol by disk diffusion method; type: functional; procedure, shortened: as §1
Saccharomyces cerevisiae [11] = assay: Antifungal activity against Saccharomyces cerevisiae ATCC 9763 at 1.5 mol by disk diffusion method; type: functional; procedure, shortened: as §1
Micrococcus luteus [12] = assay: Antibacterial activity against Micrococcus luteus ATCC 49732 at 1.5 mol by disk diffusion method; type: functional; procedure, shortened: as §1
Escherichia coli [13] = assay: Antibacterial activity against Escherichia coli ATCC 11775 at 1.5 mol by disk diffusion method; type: functional; procedure, shortened: as §1
Saccharomyces cerevisiae [14] = assay: Antifungal activity against Saccharomyces cerevisiae ATCC 9763 at 0.7 mol by disk diffusion method; type: functional, organism-based; procedure, shortened: as §1
Escherichia coli [15] = assay: Antibacterial activity against Escherichia coli ATCC 11775 at 0.7 mol by disk diffusion method; type: functional, organism-based; procedure, shortened: as §1
Micrococcus luteus [16] = assay: Antibacterial activity against Micrococcus luteus ATCC 49732 at 0.7 mol by disk diffusion method; type: functional, organism-based; procedure, shortened: as §1
Cyberlindnera jadinii [17] = assay: Antifungal activity against Candida utilis ATCC 9950 at 0.7 mol by disk diffusion method; type: functional, organism-based; procedure, shortened: as §1
Micrococcus luteus [18] = assay: Antibacterial activity against Micrococcus luteus ATCC 49732 at 1.2 mol by disk diffusion method; type: functional; procedure, shortened: as §1
Cyberlindnera jadinii [19] = assay: Antifungal activity against Candida utilis ATCC 9950 at 1.2 mol by disk diffusion method; type: functional; procedure, shortened: as §1
Saccharomyces cerevisiae [20] = assay: Antifungal activity against Saccharomyces cerevisiae ATCC 9763 at 1.2 mol by disk diffusion method; type: functional; procedure, shortened: as §1
Escherichia coli [21] = assay: Antibacterial activity against Escherichia coli ATCC 11775 at 1.2 mol by disk diffusion method; type: functional; procedure, shortened: as §1

For C=CC(C)(C)[C@@]12CCN(C)[C@@H]1N(C(C)=O)c1cc(Br)ccc12 [FLUSTRAMINE F], the “inhibition zone (IZ)” value (Cyberlindnera jadinii [1]) was 18 mm.
With CC(C)=CCC/C(C)=C/C[C@@]12CCN(C)[C@@H]1Nc1cccc(O)c12 [DEBROMOFLUSTRAMINE H] the “inhibition zone (IZ)” value (Cyberlindnera jadinii [2]) was 28 mm, the “inhibition zone (IZ)” value (Saccharomyces cerevisiae [3]) was 16 mm and the “inhibition zone (IZ)” value (Escherichia coli [4]) was 22 mm. The “inhibition zone (IZ)” value (Micrococcus luteus [5]) was 23 mm.
With C=CC(C)(C)[C@@]12CCN(C)[C@@H]1N(CN1c3cc(Br)ccc3[C@]3(C(C)(C)C=C)CCN(C)[C@H]13)c1cc(Br)ccc12 the “inhibition zone (IZ)” value (Saccharomyces cerevisiae [6]) was “inactive”, the “inhibition zone (IZ)” value (Micrococcus luteus [7]) was “inactive” and the “inhibition zone (IZ)” value (Escherichia coli [8]) was “inactive”. The “inhibition zone (IZ)” value (Cyberlindnera jadinii [9]) was “inactive”.
CC(C)=CC[C@@]12CCN(C)[C@@H]1Nc1c(Br)ccc(O)c12 [FLUSTRAMINE I] was tested, and the “inhibition zone (IZ)” value (Cyberlindnera jadinii [10]) was 29 mm, the “inhibition zone (IZ)” value (Saccharomyces cerevisiae [11]) was 15 mm and the “inhibition zone (IZ)” value (Micrococcus luteus [12]) was 29 mm. For the same compound, the “inhibition zone (IZ)” value (Escherichia coli [13]) was 25 mm.
In the case of C=CC(C)(C)[C@@]12CCN(C)[C@@H]1N(Cc1cc(Br)c3c(c1O)[C@]1(C/C=C(\C)CCC=C(C)C)CCN(C)[C@@H]1N3)c1cc(Br)ccc12, the “inhibition zone (IZ)” value (Saccharomyces cerevisiae [14]) is reported as “inactive”, the “inhibition zone (IZ)” value (Escherichia coli [15]) is reported as “inactive” and the “inhibition zone (IZ)” value (Micrococcus luteus [16]) is reported as “inactive”. The “inhibition zone (IZ)” value (Cyberlindnera jadinii [17]) was “inactive”.
With CC(C)=CCc1cc(Br)c2c(c1O)[C@]1(CC=C(C)C)CCN(C)[C@@H]1N2 [FLUSTRAMINE L] the “inhibition zone (IZ)” value (Micrococcus luteus [18]) was 25 mm, the “inhibition zone (IZ)” value (Cyberlindnera jadinii [19]) was 30 mm and the “inhibition zone (IZ)” value (Saccharomyces cerevisiae [20]) was 20 mm. For the same compound, the “inhibition zone (IZ)” value (Escherichia coli [21]) was 24 mm.
